Experimental data from ChEMBL document CHEMBL4138126, “Synthesis, antiproliferative, anti-tubulin activity, and docking study of new 1,2,4-triazoles as potential combretastatin analogues” (Eur J Med Chem, 2017).

Columns and labels:
[1] = tested on: NCI/ADR-RES; experiment: Growth inhibition of human NCI-ADR-RES cells assessed as cell growth at 10 uM after 48 hrs by sulforhodamine B assay; assay type: functional; settings: read-out: Activity
Outline: (§1)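 NCI 60-cell-line panel screen (nine cancer types). Compounds added at single concentration 10^-5 M, cultures incubated 48 h; growth inhibition percentages reported.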

[2] = tested on: COLO 205; experiment: Growth inhibition of human COLO205 cells assessed as cell growth at 10 uM after 48 hrs by sulforhodamine B assay; assay type: functional; settings: COLO 205, 48 h, read-out: Activity; outline: as §1
[3] = tested on: NCI-H226; experiment: Growth inhibition of human NCI-H226 cells assessed as cell growth at 10 uM after 48 hrs by sulforhodamine B assay; assay type: functional; settings: NCI-H226, 48 h, read-out: Activity; outline: as §1
[4] = tested on: EKVX; experiment: Growth inhibition of human EKVX cells assessed as cell growth at 10 uM after 48 hrs by sulforhodamine B assay; assay type: functional; settings: read-out: Activity; outline: as §1
[5] = Inhibition of beta tubulin polymerisation in human HepG2 cells incubated for 2 hrs using TMB substrate by ELISA; assay type: cell-based; settings: HepG2, 2 h
[6] = tested on: SK-OV-3; experiment: Growth inhibition of human SKOV3 cells assessed as cell growth at 10 uM after 48 hrs by sulforhodamine B assay; assay type: functional; settings: SK-OV-3, 48 h, read-out: Activity; outline: as §1
[7] = tested on: IGROV-1; experiment: Growth inhibition of human IGROV1 cells assessed as cell growth at 10 uM after 48 hrs by sulforhodamine B assay; assay type: functional; settings: IGROV-1, 48 h, read-out: Activity; outline: as §1
[8] = tested on: OVCAR-3; experiment: Growth inhibition of human OVCAR3 cells assessed as cell growth at 10 uM after 48 hrs by sulforhodamine B assay; assay type: functional; settings: OVCAR-3, 48 h, read-out: Activity; outline: as §1
[9] = tested on: OVCAR-8; experiment: Growth inhibition of human OVCAR8 cells assessed as cell growth at 10 uM after 48 hrs by sulforhodamine B assay; assay type: functional; settings: OVCAR-8, 48 h, read-out: Activity; outline: as §1
[10] = tested on: MDA-MB-435; experiment: Growth inhibition of human MDA-MB-435 cells assessed as cell growth at 10 uM after 48 hrs by sulforhodamine B assay; assay type: functional; settings: MDA-MB-435, 48 h, read-out: Activity; outline: as §1
[11] = tested on: NCI-H23; experiment: Growth inhibition of human NCI-H23 cells assessed as cell growth at 10 uM after 48 hrs by sulforhodamine B assay; assay type: functional; settings: NCI-H23, 48 h, read-out: Activity; outline: as §1
[12] = tested on: HepG2; experiment: Inhibition of beta tubulin polymerisation in human HepG2 cells incubated for 2 hrs using TMB substrate by ELISA relative to untreated control; assay type: cell-based; set-up: concentration or dose not given beside the values; settings: dose or concentration not given here
[13] = tested on: SNB-19; experiment: Growth inhibition of human SNB19 cells assessed as cell growth at 10 uM after 48 hrs by sulforhodamine B assay; assay type: functional; settings: SNB-19, 48 h, read-out: Activity
Outline: (§2)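 NCI 60-cell-line panel from nine tumour types (leukaemia, lung, colon, CNS, melanoma, ovarian, renal, prostate, breast). Each compound was added at one single concentration, and cultures were incubated for 48 h. Results are reported as percent growth inhibition.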

[14] = tested on: UACC-257; experiment: Growth inhibition of human UACC257 cells assessed as cell growth at 10 uM after 48 hrs by sulforhodamine B assay; assay type: functional; settings: UACC-257, 48 h, read-out: Activity; outline: as §2
[15] = tested on: M14; experiment: Growth inhibition of human M14 cells assessed as cell growth at 10 uM after 48 hrs by sulforhodamine B assay; assay type: functional; settings: M14, 48 h, read-out: Activity; outline: as §1
[16] = tested on: CAKI-1; experiment: Growth inhibition of human CAKI-1 cells assessed as cell growth at 10 uM after 48 hrs by sulforhodamine B assay; assay type: functional; settings: CAKI-1, 48 h, read-out: Activity; outline: as §1
[17] = tested on: RXF 393; experiment: Growth inhibition of human RXF393 cells assessed as cell growth at 10 uM after 48 hrs by sulforhodamine B assay; assay type: functional; settings: RXF 393, 48 h, read-out: Activity; outline: as §1
[18] = tested on: NCI-H460; experiment: Growth inhibition of human NCI-H460 cells assessed as cell growth at 10 uM after 48 hrs by sulforhodamine B assay; assay type: functional; settings: NCI-H460, 48 h, read-out: Activity; outline: as §1
[19] = tested on: Hs-578T; experiment: Growth inhibition of human Hs 578T cells assessed as cell growth at 10 uM after 48 hrs by sulforhodamine B assay; assay type: functional; settings: read-out: Activity; outline: as §1
[20] = tested on: HL-60; experiment: Cytotoxicity in human HL60 cells assessed as reduction in cell viability incubated for 48 hrs by MTT assay; assay type: functional, cell-based; settings: HL-60, 48 h
Outline: (§3)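 HepG2 and HL60 (ATCC) grown in DMEM with 10% FBS, 2 mM L-glutamine, penicillin/streptomycin, amphotericin B at 37 °C, 5% CO2. Samples dissolved in DMSO, diluted thousandfold in assay. Cells seeded in serum-free medium, treated with serial concentrations 48 h; MTT 4 h, formazan dissolved in acidified isopropanol, A570. Triplicates averaged; viability relative to untreated/vehicle control.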

[21] = tested on: T47D; experiment: Growth inhibition of human T47D cells assessed as cell growth at 10 uM after 48 hrs by sulforhodamine B assay; assay type: functional; settings: read-out: Activity; outline: as §2
[22] = tested on: MDA-MB-468; experiment: Growth inhibition of human MDA-MB-468 cells assessed as cell growth at 10 uM after 48 hrs by sulforhodamine B assay; assay type: functional; settings: MDA-MB-468, 48 h, read-out: Activity; outline: as §1
[23] = tested on: OVCAR-5; experiment: Growth inhibition of human OVCAR5 cells assessed as cell growth at 10 uM after 48 hrs by sulforhodamine B assay; assay type: functional; settings: OVCAR-5, 48 h, read-out: Activity; outline: as §1
[24] = tested on: HepG2; experiment: Cytotoxicity in human HepG2 cells assessed as reduction in cell viability incubated for 48 hrs by MTT assay; assay type: functional, cell-based; settings: HepG2, 48 h; outline: as §3
[25] = tested on: SF-295; experiment: Growth inhibition of human SF295 cells assessed as cell growth at 10 uM after 48 hrs by sulforhodamine B assay; assay type: functional; settings: SF-295, 48 h, read-out: Activity; outline: as §1
[26] = tested on: SK-MEL-28; experiment: Growth inhibition of human SK-MEL-28 cells assessed as cell growth at 10 uM after 48 hrs by sulforhodamine B assay; assay type: functional; settings: SK-MEL-28, 48 h, read-out: Activity; outline: as §1
[27] = tested on: HCC 2998; experiment: Growth inhibition of human HCC2998 cells assessed as cell growth at 10 uM after 48 hrs by sulforhodamine B assay; assay type: functional; settings: HCC 2998, 48 h, read-out: Activity; outline: as §1
[28] = tested on: UACC-62; experiment: Growth inhibition of human UACC62 cells assessed as cell growth at 10 uM after 48 hrs by sulforhodamine B assay; assay type: functional; settings: UACC-62, 48 h, read-out: Activity; outline: as §2
[29] = tested on: K562; experiment: Growth inhibition of human K562 cells assessed as cell growth at 10 uM after 48 hrs by sulforhodamine B assay; assay type: functional; settings: K562, 48 h, read-out: Activity; outline: as §1
[30] = tested on: SN12C; experiment: Growth inhibition of human SN12C cells assessed as cell growth at 10 uM after 48 hrs by sulforhodamine B assay; assay type: functional; settings: read-out: Activity; outline: as §2
[31] = tested on: SK-MEL-5; experiment: Growth inhibition of human SK-MEL-5 cells assessed as cell growth at 10 uM after 48 hrs by sulforhodamine B assay; assay type: functional; settings: SK-MEL-5, 48 h, read-out: Activity; outline: as §1

Row | SMILES | growth at 10 µM [1] [%] | growth at 10 µM [2] [%] | growth at 10 µM [3] [%] | growth at 10 µM [4] [%] | growth at 10 µM [6] [%] | growth at 10 µM [7] [%] | growth at 10 µM [8] [%] | growth at 10 µM [9] [%] | growth at 10 µM [10] [%] | growth at 10 µM [11] [%] | growth at 10 µM [13] [%] | growth at 10 µM [14] [%] | growth at 10 µM [15] [%] | growth at 10 µM [16] [%] | growth at 10 µM [17] [%] | growth at 10 µM [18] [%] | growth at 10 µM [19] [%] | IC50 [20] [µM] | growth at 10 µM [21] [%] | growth at 10 µM [22] [%] | other results
1 | CCOc1ccc(-n2nc(C(=O)Nc3ccccc3)nc2-c2cc(OC)c(OC)c(OC)c2)cc1 | 45.7 | 22.1 | 80 | 53.2 | 51 | 55.1 | 43.2 | 61.6 | 0.19 | 66.6 | 55.8 | 66.4 | 38 | 51.6 | 69.2 | 27.9 | 39.6 | 1.28 | 39.4 | 42.5 | IC50 [5]: 41.8 µM; inhibition [12]: 42.7%; growth at 10 µM [23]: 84.1%; IC50 [24]: 41.8 µM; growth at 10 µM [25]: 34%
2 | COc1cccc(-n2nc(C(=O)Nc3ccccc3)nc2-c2cc(OC)c(OC)c(OC)c2)c1 | 93.1 | 104 | 96.9 | 91.2 | 102 | 93.1 | 99.9 | 101 | 90.4 | 111 | 102 | 103 | 102 | 73.6 | 97.9 | 107 | 99.7 | > 100 | 62.2 | 84.5 | growth at 10 µM [26]: 96.6%; IC50 [5]: 6.5 µM; growth at 10 µM [27]: 87.3%; inhibition [12]: 62.3%; growth at 10 µM [28]: 95.3%; growth at 10 µM [29]: 121%; growth at 10 µM [30]: 100%; growth at 10 µM [31]: 93.8%; growth at 10 µM [23]: 89.5%; IC50 [24]: 6.53 µM; growth at 10 µM [25]: 91.9%
3 | CCOc1ccc(-n2nc(C(=O)Nc3ccc(F)c(F)c3F)nc2-c2cc(OC)c(OC)c(OC)c2)cc1 | 88.6 | 90 | 91.2 | 78.5 | 85 | 95.6 | 91.6 | 93.4 | 90 | 97.5 | 88.3 | 101 | 93.9 | 60.5 | 89.9 | 104 | 80.7 | 10.9 | 65.7 | 90.2 | growth at 10 µM [26]: 86.7%; growth at 10 µM [27]: 94.6%; growth at 10 µM [28]: 89.7%; growth at 10 µM [29]: 90.7%; growth at 10 µM [30]: 86.5%; growth at 10 µM [31]: 87%; growth at 10 µM [23]: 81.5%; IC50 [24]: 10.8 µM; growth at 10 µM [25]: 93%
